Laboratory results published in paper PMC6081960 (Bioorganic & medicinal chemistry letters, 2018).

Key:
NALM16 cells = assay: St. Jude cancer cell line panel, NALM16; format: cell-based, human; conditions: ALL cell line; confidence intervals in parentheses; NA: not active
Outline: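 Human ALL line NALM16, derived from the peripheral blood of a child at relapse in 1977. Carries a near-haploid karyotype. Tested in a St. Jude screening panel alongside three other ALL lines, one lymphoma line and mouse choroid plexus carcinoma CPC300 cells.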

RAJI cells = assay: St. Jude cancer cell line panel, RAJI; format: cell-based; conditions: Burkitt's lymphoma; confidence intervals in parentheses; NA: not active
Outline: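 RAJI Burkitt's lymphoma cells, FAB L3 subtype, served as the panel's single lymphoma line. Screened together with four ALL lines and mouse CPC300 choroid plexus carcinoma cells at St. Jude.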

REH cells = assay: St. Jude cancer cell line panel, REH; format: cell-based, human; conditions: precursor B-cell ALL; confidence intervals in parentheses; NA: not active
Outline: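 REH: patient-derived precursor B-cell ALL line that expresses only wild-type MLL and wild-type AF4. Screened in a St. Jude panel with other ALL lines, a lymphoma line and mouse CPC300 cells.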

CSc1ccc(/C=C2/C(C)=C(CC(=O)NCCN(C)C)c3cc(F)ccc32)cc1 [SSA, sulindac sulfide amide]
no activity: EC50 NALM16 (NALM16 cells) | EC50 RAJI (RAJI cells) | EC50 REH (REH cells)
